In ChEMBL document CHEMBL2385063, “Identification of 2-(2-(1-naphthoyl)-8-fluoro-3,4-dihydro-1H-pyrido[4,3-b]indol-5(2H)-yl)acetic acid (setipiprant/ACT-129968), a potent, selective, and orally bioavailable chemoattractant receptor-homologous molecule expressed on Th2 cells (CRTH2) antagonist” (J Med Chem, 2013):
The source made the active and inactive calls. No cut-off for these calls is given here.

Columns and labels:
[1] = molecular target: T1, Prostaglandin E2 receptor EP4 subtype (Homo sapiens, UniProt P35408); assay: Inhibition of beta-arrestin binding to recombinant human prostanoid EP4 receptor expressed in HEK293 cell membranes by beta-lactamase complementation assay
[2] = molecular target: T2, Prostaglandin D2 receptor 2 (Homo sapiens, UniProt Q9Y5Y4); assay: Antagonist activity at human CRTH2 receptor expressed in HEK293 cells assessed as inhibition of PGD2-induced calcium flux after 5 mins by FLIPR assay; format: functional, cell-based
T2 sequence (Q9Y5Y4 whole entry): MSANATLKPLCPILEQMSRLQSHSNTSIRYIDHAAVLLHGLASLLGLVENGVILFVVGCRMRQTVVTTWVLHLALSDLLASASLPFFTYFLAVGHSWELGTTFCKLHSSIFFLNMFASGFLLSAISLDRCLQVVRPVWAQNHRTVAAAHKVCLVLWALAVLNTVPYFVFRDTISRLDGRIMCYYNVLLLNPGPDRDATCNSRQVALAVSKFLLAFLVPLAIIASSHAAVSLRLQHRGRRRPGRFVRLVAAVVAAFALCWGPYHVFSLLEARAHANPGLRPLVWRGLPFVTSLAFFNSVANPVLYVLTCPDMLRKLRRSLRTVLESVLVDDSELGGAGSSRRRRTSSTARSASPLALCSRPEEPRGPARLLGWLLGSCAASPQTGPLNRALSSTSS
Summary of the method: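 HEK-293 cells stably expressing hCRTh2 were loaded with 4 μM Fluo-4 AM for 40 min at 37 °C in HBSS/20 mM HEPES pH 7.2. Compound was added 5 min before 50 nM PGD2 (final) in buffer with 0.05% BSA. Peak fluorescence was normalised to no-antagonist control after baseline subtraction; IC50 from four-parameter fit.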

[3] = molecular target: T3, Prostaglandin D2 receptor 2 (Mus musculus) (UniProt Q9Z2J6); assay: Antagonist activity at mouse CRTH2 receptor assessed as inhibition of calcium flux by cell-based FLIPR assay; format: functional
T3 sequence (whole entry): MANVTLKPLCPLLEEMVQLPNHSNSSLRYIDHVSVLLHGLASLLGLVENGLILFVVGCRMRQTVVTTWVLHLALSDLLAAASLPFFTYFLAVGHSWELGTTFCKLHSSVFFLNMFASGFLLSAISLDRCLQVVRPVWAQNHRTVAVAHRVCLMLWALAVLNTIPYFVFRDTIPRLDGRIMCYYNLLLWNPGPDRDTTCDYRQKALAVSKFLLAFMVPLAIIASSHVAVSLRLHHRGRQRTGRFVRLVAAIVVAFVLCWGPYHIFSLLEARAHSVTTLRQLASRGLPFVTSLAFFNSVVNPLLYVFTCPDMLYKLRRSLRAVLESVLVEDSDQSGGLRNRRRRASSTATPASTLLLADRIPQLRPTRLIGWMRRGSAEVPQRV

[4] = molecular target: T4, Prostaglandin E2 receptor EP3 subtype (Homo sapiens, UniProt P43115); assay: Antagonist activity at human prostanoid EP3 receptor expressed in HEK293 cells assessed as inhibition of PGE2-induced calcium flux after 60 mins by FLIPR assay; format: functional, cell-based
T4 sequence (P43115 whole entry): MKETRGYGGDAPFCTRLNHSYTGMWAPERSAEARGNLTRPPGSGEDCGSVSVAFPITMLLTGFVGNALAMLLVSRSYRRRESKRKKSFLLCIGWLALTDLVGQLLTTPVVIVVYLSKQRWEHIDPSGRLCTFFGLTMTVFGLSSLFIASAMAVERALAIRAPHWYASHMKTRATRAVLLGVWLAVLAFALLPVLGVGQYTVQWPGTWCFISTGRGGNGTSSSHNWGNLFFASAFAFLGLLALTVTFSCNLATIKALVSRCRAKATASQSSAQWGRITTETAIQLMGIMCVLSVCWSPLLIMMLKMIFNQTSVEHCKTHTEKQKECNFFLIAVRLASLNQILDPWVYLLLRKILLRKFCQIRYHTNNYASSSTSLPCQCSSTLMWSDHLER

Homo sapiens = species: Homo sapiens; assay: Selectivity factor, ratio of IC50 for recombinant human prostanoid DP1 receptor to IC50 for recombinant human CRTH2 receptor
Summary of the method: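 hDP₁ IC₅₀ came from competitive [³H]PGD₂ binding on CHO cells stably overexpressing recombinant hDP₁. hCRTh2 IC₅₀ came from [³H]PGD₂ (2.5 nM) displacement on membranes of HEK-293 cells stably expressing hCRTh2, incubated 90 min at room temperature, filtered and counted. f_Sel = IC₅₀(hDP₁)/IC₅₀(hCRTh2).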

Thromboxane A2 receptor = molecular target: T5, Thromboxane A2 receptor (Homo sapiens, UniProt P21731); assay: Antagonist activity at human prostanoid TP2 receptor expressed in HEK293 cells assessed as inhibition of calcium flux after 30 to 40 mins by FLIPR assay; format: functional, cell-based
T5 sequence (P21731 whole entry): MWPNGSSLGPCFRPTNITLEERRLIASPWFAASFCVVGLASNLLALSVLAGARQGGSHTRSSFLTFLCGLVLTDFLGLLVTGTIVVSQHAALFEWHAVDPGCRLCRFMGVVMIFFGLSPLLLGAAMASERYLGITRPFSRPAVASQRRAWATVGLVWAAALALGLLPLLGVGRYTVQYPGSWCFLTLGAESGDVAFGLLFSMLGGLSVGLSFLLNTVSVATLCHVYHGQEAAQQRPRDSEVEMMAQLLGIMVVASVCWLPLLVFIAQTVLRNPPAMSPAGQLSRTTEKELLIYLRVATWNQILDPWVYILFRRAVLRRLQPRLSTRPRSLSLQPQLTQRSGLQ

[5] = molecular target: T1, Prostaglandin E2 receptor EP4 subtype; assay: Displacement of [3H]PGE2 from recombinant human prostanoid EP4 receptor expressed in HEK293 cell membranes after 90 mins by scintillation counting analysis
[6] = molecular target: T6, G-protein coupled receptor (Canis lupus familiaris) (UniProt Q2A652); assay: Antagonist activity at dog CRTH2 receptor assessed as inhibition of calcium flux by cell-based FLIPR assay; format: functional
T6 sequence (whole entry): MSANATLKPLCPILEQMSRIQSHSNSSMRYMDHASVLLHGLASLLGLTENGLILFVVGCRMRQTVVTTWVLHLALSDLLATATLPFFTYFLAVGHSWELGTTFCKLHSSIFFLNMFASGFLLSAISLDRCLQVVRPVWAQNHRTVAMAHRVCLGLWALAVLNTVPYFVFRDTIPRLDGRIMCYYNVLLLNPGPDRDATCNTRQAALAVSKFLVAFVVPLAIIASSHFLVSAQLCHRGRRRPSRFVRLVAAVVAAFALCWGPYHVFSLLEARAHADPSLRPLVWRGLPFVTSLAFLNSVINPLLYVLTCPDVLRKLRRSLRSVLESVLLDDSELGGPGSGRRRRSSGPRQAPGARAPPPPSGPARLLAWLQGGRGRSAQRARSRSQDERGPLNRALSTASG

[7] = molecular target: T2, Prostaglandin D2 receptor 2; assay: Displacement of [3H]PGD2 from recombinant human CRTH2 receptor expressed in HEK293 cell membranes after 90 mins by scintillation counting analysis in presence of human serum albumin
Summary of the method: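 Same hCRTH2 HEK293 membrane [3H]PGD2 (2.5 nM) displacement, 90 min at room temperature, with 0.5% human serum albumin added to the assay buffer; scintillation counting.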

T1 sequence (P35408 whole entry): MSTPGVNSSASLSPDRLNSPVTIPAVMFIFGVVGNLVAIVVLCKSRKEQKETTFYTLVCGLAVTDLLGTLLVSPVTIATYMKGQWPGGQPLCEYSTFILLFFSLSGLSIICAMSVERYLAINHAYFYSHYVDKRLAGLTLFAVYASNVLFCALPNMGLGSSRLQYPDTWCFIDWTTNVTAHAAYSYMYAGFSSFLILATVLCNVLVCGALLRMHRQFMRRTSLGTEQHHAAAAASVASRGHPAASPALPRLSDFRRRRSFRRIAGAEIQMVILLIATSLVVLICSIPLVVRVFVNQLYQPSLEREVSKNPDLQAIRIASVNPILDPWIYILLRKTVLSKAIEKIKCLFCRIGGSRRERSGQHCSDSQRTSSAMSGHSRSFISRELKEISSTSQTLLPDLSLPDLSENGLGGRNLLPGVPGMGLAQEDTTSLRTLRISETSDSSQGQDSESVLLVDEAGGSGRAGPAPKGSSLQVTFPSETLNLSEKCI

Row | IC50 [1] [µM] | IC50 [2] [µM] | inhibition [3] | IC50 [4] [µM] | Ratio IC50 (Homo sapiens) | IC50 (Thromboxane A2 receptor) [µM] | IC50 [5] [µM] | inhibition [6] | IC50 [7] [µM] | Structure (SMILES)
1 | > 10 | 0.66 | Active | > 25 | 4.1 | > 25 | > 10 | Active | 0.53 | O=C(O)Cn1c2c(c3cc(F)cc(Cl)c31)CN(C(=O)c1cccc3ccccc13)CC2
2 | > 10 | 0.05 | Active | > 25 | > 1100 | > 25 | > 10 | Active | 0.06 | O=C(O)Cn1c2c(c3cc(C(F)(F)F)ccc31)CN(C(=O)c1ccccc1)CC2
3 | > 10 | 1.28 | Active | > 25 | 22 | > 25 | > 10 | Active | 0.18 | O=C(O)Cn1c2c(c3cc(F)cc(Cl)c31)CN(C(=O)c1cccc(Cl)c1)CC2
4 | > 10 | 0.06 | Active | > 25 | 540 | > 25 | > 10 | Active | 0.19 | Cc1ccc2c(c1)c1c(n2CC(=O)O)CCN(C(=O)c2cccc3ccccc23)C1
5 | > 10 | 0.015 | Active | > 25 | > 2000 | > 25 | > 10 | Active | 0.035 | O=C(O)Cn1c2c(c3cc(F)ccc31)CN(C(=O)Cc1c[nH]c3ccccc13)CC2
6 | > 10 | 0.02 | Active | > 25 | 200 | > 25 | > 10 | Active | 0.07 | O=C(O)Cn1c2c(c3cc(C(F)(F)F)ccc31)CN(C(=O)c1cccc3ccccc13)CC2
